HCT116 bCat-KO = primary screen for growth suppressors in beta-catenin knockout HCT116 cells (colon tumor, human); HCT116 beta-catenin knockout viability, CellTiter-Glo, 60 h; stronger effect = lower value; viability, % at 10 µM; actives 1.5% (n = 140,000); AID 818, 2007;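 active = viability at or under a set limit, the compound median less 4 SD, cut at about 6% in these data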
PTEN del growth = growth suppression of PTEN-null HCT116, primary screen, cell-based, CellTiter-Glo | HCT116 PTEN-null viability, 60 h; stronger effect = lower value | viability, % at 10 µM | actives 1.2% (n = 140,000) | AID 827, 2007;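 active = viability at or below a set limit, 4 SD under the median of all tested compounds, cut at about 3.7% in these data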;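 note: PTEN knockout HCT116 line with beta catenin targeted HCT116 as companion control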
HUVEC prolif 384 = inhibitors of HUVEC proliferation, primary screen, cell-based, 384-well; AID 648, 2007; viability, % at 10 µM (by protocol); CellTiter-Glo luminescence, 72 h; stronger effect = lower value; actives 1.1% (n = 86,000);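 active = viability at or below 30%; inactive = viability above 30%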
Lung fibro prol = antiproliferative effect on LL 47 fibroblasts – human, LL 47 cells, CellTiter-Glo luminescence, primary screen; LL 47 human lung fibroblast viability, ATP luminescence; stronger effect = lower value; actives 1.1% (n = 85,000); AID 719, 2007; viability, % at 10 µM;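 active = viability at or below 50% in the single dose screen; inactive = viability above 50%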;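 note: compound exposure lasted 72 h before the ATP readout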
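Times – overnight cell rest, 72 h compound treatment at 37 °C · Test system – human lung fibroblast line LL 47, low passage · Amount – 1,150 cells in each well · Controls – cell-only wells, no compound · Doses – 0.1% DMSO in all compound wells · Measured by – CellTiter-Glo luminescence · Buffer or medium – IMEM plus 15% FBS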
H69AR inhibit = proliferation blockers of H69AR lung cancer cells, primary screen, cell-based, human, 86K library; viability, % at 10 µM; actives 6% (n = 85,000); H69AR lung tumor viability, ATP luminescence, 72 h; stronger effect = lower value;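 active = viability at or below 40%; inactive = viability above 40%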;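 note: multidrug resistant small cell line overexpressing MRP-1 efflux transporter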
Hits are given with their value; - = inactive; . = not tested or not shown. This excerpt belongs to a sample that is enriched for hits.

SMILES	HCT116 bCat-KO	PTEN del growth	HUVEC prolif 384	Lung fibro prol	H69AR inhibit
CCCCn1c(SCC(=O)Nc2sc3c(c2C(N)=O)CCC3)nnc1-c1ccccc1	.	.	-	-	25
Clc1ccc(Cn2ncc3c(NCc4ccccc4)ncnc32)cc1	-	-	-	-	22
Fc1ccc(NC(=S)NCc2cccs2)cc1	-	-	.	.	.
Cc1ccc(CNc2nc3ccccc3n3nnnc23)cc1	-	-	-	-	29.6
COc1cccc(CNC(=O)C(=O)NCC2CCCO2)c1 (stereo not drawn)	-	-	-	-	-
Cc1nn(C)c(C)c1NC(=O)CSc1nc(-c2ccccc2Cl)nc2c1cnn2-c1ccccc1	-	-	-	-	30
COc1ccc(OC)c(C2CC(c3c(-c4ccccc4)c4cc(Cl)ccc4[nH]c3=O)=NN2S(C)(=O)=O)c1 (stereo not drawn)	0.6	0.5	.	.	.
c1ccc(-n2ncc3c(NCCCN4CCOCC4)ncnc32)cc1	-	-	-	-	-
COC(=O)C1=C(O)/C(=C\c2ccc(CNC(=O)C(=O)Nc3ccc(C)c(C)c3)o2)N=C1C	-	-	19.0	-	39.9
COc1cccc(-c2nn(-c3ccccc3)cc2C(=O)n2nnc3ccccc32)c1	-	-	-	-	18.8
Cc1cc(C)n2nc(CC(=O)NCc3ccc(F)cc3)nc2n1	-	-	.	.	.
CC(C)(C)NS(=O)(=O)c1ccc(NS(C)(=O)=O)cc1	-	-	-	-	-
CCOc1ccccc1N1CCN(C(=O)/C=C/c2cccc([N+](=O)[O-])c2)CC1	-	-	.	.	.
c1ccc2[nH]c(-c3ccnc4ccccc34)nc2c1	-	-	-	-	-
O=C(Cc1c(F)cccc1Cl)NCC1CCCO1 (stereo not drawn)	-	-	-	-	-
CNc1ccc(/C=C/C(=O)c2cccc3ccccc23)cc1[N+](=O)[O-]	5.3	-	.	.	.
Cc1ccc(S(=O)(=O)CCC(=O)Nc2nc3c(s2)CCCC3)cc1	-	-	-	-	24
O=C1C(c2ccnc3ccccc23)=C(O)c2ccccc21	-	-	-	-	34
Nc1c(C(=O)NCCN2CCOCC2)c2nc3ccccc3nc2n1CCc1ccccc1	-	-	-	-	-
Nc1c(Cl)ncnc1N/N=C/c1ccnc2ccccc12	-	-	.	.	.
Nc1c(Cl)ncnc1N/N=C/c1ccccn1	2.5	3.4	.	.	.
Cc1cc(NCCCn2ccnc2)n2ncc(-c3ccc(Cl)cc3)c2n1	-	-	9.4	22	19
O=C(Nc1ccc(F)cc1)N(CCCN1CCOCC1)Cc1cc2cc3c(cc2[nH]c1=O)OCCO3	-	-	-	-	-
Cc1ccc2nc3c(cc(C(=O)NCc4ccccc4)c(=N)n3CCCn3ccnc3)c(=O)n2c1	.	.	-	-	-
O=C(NNc1nc2ccc(Cl)cc2s1)c1cc(-c2cccs2)nc2ccccc12	4.2	3.7	.	.	.
SMILES	HCT116 bCat-KO	PTEN del growth	HUVEC prolif 384	Lung fibro prol	H69AR inhibit
O=C(NCc1ccccc1)c1noc2c1CCCC2	-	-	-	-	-
O=C(Nc1ccc(F)cc1)c1nc[nH]c1C(=O)Nc1ccc([N+](=O)[O-])cc1	1.3	1.4	.	.	.
S=C(Nc1ccc(Cl)c(Cl)c1)NC1CCCCC1	-	-	.	.	.
Oc1c(CN2CCOCC2)cc(COCc2ccccc2)c2cccnc12	3.7	2.8	.	.	.
C=CCSc1nnc(NC(=O)c2cccc(S(=O)(=O)N(C)c3ccccc3)c2)s1	-	-	.	.	.
CC(C)COc1ccc2[nH]c3c(c2c1)CCCC3=O	-	-	19.5	-	-
CN(C)S(=O)(=O)c1cccc(NC(=O)COC(=O)c2cccc(S(=O)(=O)N3CCc4ccccc4C3)c2)c1	0.7	0.2	.	.	.
O=C(N/N=C/c1ccco1)c1ccccc1OCc1ccc(Br)cc1	-	-	.	.	.
Cc1cccn2c(=O)c3cc(C(=O)NCc4ccco4)c(=N)n(C(C)C)c3nc12	-	-	-	-	-
CC(C)C(NC(=O)c1ccccc1)C(=O)N/N=C\c1ccco1 (stereo not drawn)	-	-	.	.	.
O=C(CN1CCN(c2ncc(C(F)(F)F)cc2Cl)CC1)NCCNc1ncc(C(F)(F)F)cc1Cl	-	-	-	-	3.8
CCc1ccc(NC(=O)C(=O)NNC(=O)COc2cccc(OC)c2)cc1	-	-	.	.	.
CC1=C(C)/C(=N/OC(=O)c2cccc([N+](=O)[O-])c2)C=CC1=O	1.6	1.7	-	-	10.9
O=C(Nc1ccc(F)cc1)c1ccccc1	-	.	-	-	-
CCOC(=O)C1=C(C)N=c2s/c(=C\c3ccncc3)c(=O)n2C1c1ccc2c(c1)OCO2 (stereo not drawn)	-	-	-	-	3.0
c1ccc(Cn2c(CNc3nc4ccccc4n3CCN3CCCCC3)nc3ccccc32)cc1	-	-	15	-	9.6
CCOc1cc(CNC2CCCC2)cc(Cl)c1OCc1ccccc1	1.6	1.8	.	.	.
CC(=O)N1CCN(c2ccccc2NC(=O)COc2ccc(Br)cc2)CC1	-	-	-	-	-
COc1ccccc1N1CCN(C(c2cc3ccc(C)cc3[nH]c2=O)c2nnnn2C2CCCC2)CC1 (stereo not drawn)	3.0	-	-	-	-
CCOCCCNC(=O)c1cc2c(=O)n3cccc(C)c3nc2n1C	.	.	-	-	34
CCOC(=O)N1CCN(C(=O)CSCC(=O)Nc2nc(-c3ccc(-c4ccccc4)cc3)cs2)CC1	-	-	-	-	0.7
CCOC(=O)c1cc2sc(C)cc2n1CC(=O)N1CCOCC1	-	-	-	-	-
Cc1ccccc1Cn1c(=O)n(CC2CCC(C(=O)NCCc3ccccc3)CC2)c(=O)c2ccccc21 (stereo not drawn)	-	-	.	.	.
O=C(CCNC(=O)Cn1ccc2ccccc2c1=O)NCCc1ccccc1Cl	-	-	.	.	.
COc1cc2c(=O)n(Cc3ccco3)c(=O)n(CC(=O)c3cccc(Br)c3)c2cc1OC	-	-	-	-	2.4
SMILES	HCT116 bCat-KO	PTEN del growth	HUVEC prolif 384	Lung fibro prol	H69AR inhibit
COc1ccc(N(C)S(=O)(=O)c2cccc3cccnc23)c(OC)c1	-	-	-	-	17
C/C(=N/NC(=O)CNC(=O)c1ccccn1)c1ccccc1	-	-	.	.	.
CCOC(=O)c1c(N)sc2c(OC)c(Br)ccc12	-	-	27	-	-
CCN(CC)S(=O)(=O)c1ccc(-c2nnc(SCc3nnc(-c4ccc(C)cc4)o3)n2CC)cc1	-	-	-	-	-
Cc1ccccc1CS(=O)(=O)c1snnc1C	-	-	.	.	.
CCOc1ccccc1CNn1nnnc1N	-	-	-	-	-
CCOc1cc(CNc2ccc(O)cc2)ccc1OCc1ccc(Cl)cc1Cl	-	-	.	.	.
CN(C)CCCNS(=O)(=O)c1ccc(N2CCC(c3ccc(Cl)cc3)=N2)cc1	1.2	1.1	3.2	1.6	0.5
CCSc1nc(N)c(C#N)c(-c2ccccc2Cl)c1C#N	-	-	-	-	37
c1ccc(-c2cc(-c3nc(-c4cccnc4)no3)c3ccccc3n2)cc1	.	.	-	-	12

Compound activity from PubChem.
